Source: ChEMBL document CHEMBL3526154, “Metabolism, pharmacokinetics, tissue distribution, and stability studies of the prodrug analog of an anti-hepatitis B virus dinucleoside phosphorothioate” (Drug Metab Dispos, 2012)

Key:
[1] = Drug excretion in female Sprague-Dawley rat urine at 10 mg/kg, po administered as single dose measured at 0 to 24 hrs post-dose by liquid scintillation counting analysis; assay type: ADME, organism-based; design: dose 10 mg/kg, route oral; settings: in vivo
In short: (§1)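 Single [³⁵S]-prodrug dose to rats, i.v. tail-vein bolus (PEG 400/saline vehicle) or oral gavage (citric acid buffer pH 2.5), 5 ml/kg. Urine and feces collected ~1, 4 and 24 h postdose. Radioactivity counted by liquid scintillation and expressed as % of administered dose. Mean and S.D. from nine rats per sex.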

Rattus norvegicus [2] = test: Terminal half life in male Sprague-Dawley rat at 10 mg/kg, iv administered as bolus dose by liquid scintillation counting analysis; assay type: ADME, organism-based; design: dose 10 mg/kg, route intravenous; settings: in vivo
In short: (§2)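 Radioactivity in plasma from rats given a single [35S]-labelled dose, iv (tail vein, 25% PEG 400/75% saline) or oral gavage (0.05 M citric acid, pH 2.5), sampled at 1, 4 and 24 h, measured by liquid scintillation as µg-Eq/ml. Elimination t1/2 and Tmax were derived by noncompartmental analysis with sparse sampling, from nine male and nine female rats.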

Rattus norvegicus [3] = test: AUC in male Sprague-Dawley rat at 10 mg/kg, iv administered as bolus dose by liquid scintillation counting analysis; assay type: ADME, organism-based, Plasma; design: dose 10 mg/kg, route intravenous; settings: in vivo
In short: (§3)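 Single dose of [³⁵S]-labelled prodrug to rats, i.v. tail-vein bolus in 25% PEG 400/75% saline or oral gavage in 0.05 M citric acid buffer pH 2.5, 5 ml/kg. Retro-orbital blood into EDTA at 1, 4 or 24 h; plasma by centrifugation. Radioactivity by liquid scintillation counting as µg-Eq/ml. Noncompartmental sparse-sampling analysis gives Cmax and AUC; nine rats per sex.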

[4] = Drug excretion in female Sprague-Dawley rat feces at 10 mg/kg, iv administered as bolus dose measured at 4 to 24 hrs post-dose by liquid scintillation counting analysis; assay type: ADME, organism-based; design: dose 10 mg/kg, route intravenous; settings: in vivo; in short: as §1
Rattus norvegicus [5] = test: Cmax in male Sprague-Dawley rat at 10 mg/kg, iv administered as bolus dose by liquid scintillation counting analysis; assay type: ADME, organism-based; design: dose 10 mg/kg, route intravenous; settings: in vivo; in short: as §3
Rattus norvegicus [6] = test: Cmax in male Sprague-Dawley rat at 10 mg/kg, po administered as single dose by liquid scintillation counting analysis; assay type: ADME, organism-based; design: dose 10 mg/kg, route oral; settings: in vivo; in short: as §3
[7] = Drug excretion in male Sprague-Dawley rat urine at 10 mg/kg, iv administered as bolus dose measured at 0 to 24 hrs post-dose by liquid scintillation counting analysis; assay type: ADME, organism-based; design: dose 10 mg/kg, route intravenous; settings: in vivo; in short: as §1
[8] = Drug excretion in female Sprague-Dawley rat urine at 10 mg/kg, po administered as single dose measured at 4 to 24 hrs post-dose by liquid scintillation counting analysis; assay type: ADME, organism-based; design: dose 10 mg/kg, route oral; settings: in vivo; in short: as §1
Rattus norvegicus [9] = test: Tmax in male Sprague-Dawley rat at 10 mg/kg, po administered as single dose by liquid scintillation counting analysis; assay type: ADME, organism-based; design: dose 10 mg/kg, route oral; settings: in vivo; in short: as §2
Spleen [10] = test: Drug uptake in Sprague-Dawley rat spleen at 10 mg/kg, po administered as single dose measured at 1 to 24 hrs post-dose by liquid scintillation counting analysis; assay type: ADME, organism-based; design: dose 10 mg/kg, route oral; settings: in vivo
In short: (§4)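 [35S]-labelled prodrug given once to rats, iv bolus via tail vein (25% PEG 400/75% saline) or oral gavage (0.05 M citric acid buffer, pH 2.5), 5 ml/kg. Rats euthanised at 1, 4 or 24 h. Liver, lung, kidney, heart, brain, spleen, tail and retro-orbital plasma were collected. Samples were homogenised and solubilised, and radioactivity was counted by liquid scintillation. Values are µg-equivalent/ml or g and % of dose.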

Rattus norvegicus [11] = test: Drug recovery in female Sprague-Dawley rat at 10 mg/kg, po administered as single dose measured after 24 hrs by liquid scintillation counting analysis; assay type: ADME, organism-based; design: dose 10 mg/kg, route oral; settings: in vivo
In short: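 Rats got a single i.v. bolus or oral gavage dose of [³⁵S]-prodrug at 5 ml/kg over a 24 h study. Radioactivity in blood, tissues, carcass, urine and feces measured by liquid scintillation counting. Total recovery given as % of administered dose at 24 h.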

[12] = Drug excretion in male Sprague-Dawley rat feces at 10 mg/kg, iv administered as bolus dose measured at 4 to 24 hrs post-dose by liquid scintillation counting analysis; assay type: ADME, organism-based; design: dose 10 mg/kg, route intravenous; settings: in vivo; in short: as §1
Heart = test: Drug uptake in Sprague-Dawley rat heart at 10 mg/kg, po administered as single dose measured at 1 to 24 hrs post-dose by liquid scintillation counting analysis; assay type: ADME, organism-based; design: dose 10 mg/kg, route oral; settings: in vivo
In short: (§5)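 Single i.v. tail-vein bolus or oral gavage of [³⁵S]-prodrug to rats, 5 ml/kg. Euthanised by i.p. pentobarbital overdose at 1, 4 or 24 h. Retro-orbital blood collected; liver, lung, kidney, heart, brain and spleen frozen. Tissues homogenised, solubilised and counted by liquid scintillation. Radioactivity given as µg-Eq/g and % of dose.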

Rattus norvegicus [13] = test: AUC in female Sprague-Dawley rat at 10 mg/kg, iv administered as bolus dose by liquid scintillation counting analysis; assay type: ADME, organism-based, Plasma; design: dose 10 mg/kg, route intravenous; settings: in vivo; in short: as §3
Lung = test: Drug uptake in Sprague-Dawley rat lung at 10 mg/kg, iv administered as bolus dose measured at 1 to 24 hrs post-dose by liquid scintillation counting analysis; assay type: ADME, organism-based; design: dose 10 mg/kg, route intravenous; settings: in vivo; in short: as §4
Nucleic Acid = test: Ratio of drug level in liver to plasma in female Sprague-Dawley rat at 10 mg/kg, iv administered as bolus dose measured after 1 hr by liquid scintillation counting analysis; assay type: ADME, organism-based; design: dose 10 mg/kg, route intravenous; settings: other tissue
In short: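 Rats received a single iv bolus of the [35S]-labelled prodrug via tail vein in 25% PEG 400/75% saline, 5 ml/kg. Liver (solubilised homogenate) and plasma (EDTA blood, retro-orbital, just before necropsy) were taken at 1, 4 and 24 h and counted by liquid scintillation. The liver/plasma concentration ratio is the mean at each time point, from nine male and nine female rats.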

Rattus norvegicus [14] = test: AUC in male Sprague-Dawley rat at 10 mg/kg, po administered as single dose by liquid scintillation counting analysis; assay type: ADME, organism-based, Plasma; design: dose 10 mg/kg, route oral; settings: in vivo; in short: as §3
[15] = Drug excretion in female Sprague-Dawley rat feces at 10 mg/kg, po administered as single dose measured at 1 to 4 hrs post-dose by liquid scintillation counting analysis; assay type: ADME, organism-based; design: dose 10 mg/kg, route oral; settings: in vivo; in short: as §1
[16] = Drug excretion in male Sprague-Dawley rat feces at 10 mg/kg, po administered as single dose measured at 4 to 24 hrs post-dose by liquid scintillation counting analysis; assay type: ADME, organism-based; design: dose 10 mg/kg, route oral; settings: in vivo; in short: as §1
Spleen [17] = test: Drug uptake in Sprague-Dawley rat spleen at 10 mg/kg, iv administered as bolus dose measured at 1 to 24 hrs post-dose by liquid scintillation counting analysis; assay type: ADME, organism-based; design: dose 10 mg/kg, route intravenous; settings: in vivo; in short: as §4
[18] = Drug excretion in female Sprague-Dawley rat urine at 10 mg/kg, iv administered as bolus dose measured at 4 to 24 hrs post-dose by liquid scintillation counting analysis; assay type: ADME, organism-based; design: dose 10 mg/kg, route intravenous; settings: in vivo; in short: as §1
[19] = Drug excretion in female Sprague-Dawley rat urine at 10 mg/kg, iv administered as bolus dose measured at 0 to 1 hr post-dose by liquid scintillation counting analysis; assay type: ADME, organism-based; design: dose 10 mg/kg, route intravenous; settings: in vivo; in short: as §1
Rattus norvegicus [20] = test: Cmax in female Sprague-Dawley rat at 10 mg/kg, po administered as single dose by liquid scintillation counting analysis; assay type: ADME, organism-based; design: dose 10 mg/kg, route oral; settings: in vivo; in short: as §3
Blood = test: Drug uptake in Sprague-Dawley rat blood at 10 mg/kg, po administered as single dose measured at 4 hrs post-dose by liquid scintillation counting analysis; assay type: ADME, organism-based; design: dose 10 mg/kg, route oral; settings: in vivo; in short: as §5
Brain = test: Drug uptake in Sprague-Dawley rat brain at 10 mg/kg, po administered as single dose measured at 1 to 24 hrs post-dose by liquid scintillation counting analysis; assay type: ADME, organism-based; design: dose 10 mg/kg, route oral; settings: in vivo; in short: as §5
Rattus norvegicus [21] = test: AUC in female Sprague-Dawley rat at 10 mg/kg, po administered as single dose by liquid scintillation counting analysis; assay type: ADME, organism-based, Plasma; design: dose 10 mg/kg, route oral; settings: in vivo; in short: as §3
[22] = Drug excretion in female Sprague-Dawley rat urine at 10 mg/kg, po administered as single dose measured at 1 to 4 hrs post-dose by liquid scintillation counting analysis; assay type: ADME, organism-based; design: dose 10 mg/kg, route oral; settings: in vivo; in short: as §1

CO[C@@H]1[C@H](OP(=O)(OC[C@H]2O[C@@H](n3cnc4c(N)ncnc43)C[C@@H]2O)[35S]COC(=O)OC(C)C)[C@@H](CO)O[C@H]1n1ccc(=O)[nH]c1=O (some centres not stated)
Drug excretion [1]: 36.88%
beta t1/2 (Rattus norvegicus [2]): 7.8 h
AUC (Rattus norvegicus [3]): 53.58 ugequiv.h/ml
Drug excretion [4]: 9.44%
Cmax (Rattus norvegicus [5]): 6.51 ugequiv/ml
Cmax (Rattus norvegicus [6]): 2.53 ugequiv/ml
Drug excretion [7]: 56.15%
Drug excretion [8]: 34.78%
Tmax (Rattus norvegicus [9]): 4 h
Drug uptake (Spleen [10]): <= 0.5%
Drug recovery (Rattus norvegicus [11]): 80.4%
Drug excretion [12]: 16.9%
Drug uptake (Heart): <= 0.5%
AUC (Rattus norvegicus [13]): 35.21 ugequiv.h/ml
Drug uptake (Lung): Active
Ratio (Nucleic Acid): 3.89
AUC (Rattus norvegicus [14]): 26.86 ugequiv.h/ml
Drug excretion [15]: 0.08%
Drug excretion [16]: 35.71%
Drug uptake (Spleen [17]): <= 0.5%
Drug excretion [18]: 36.79%
Drug excretion [19]: 15.81%
Cmax (Rattus norvegicus [20]): 2.5 ugequiv/ml
Drug uptake (Blood): Active
Drug uptake (Brain): <= 0.5%
AUC (Rattus norvegicus [21]): 27.37 ugequiv.h/ml
Drug excretion [22]: 2.04%
